Active and inactive are the calls of the source. No cut-off for these calls is given here.
Assays:
HepG2 = assay: Antiproliferative activity against human HepG2 cells after 24 hrs by MTS assay; type: functional; details: HepG2, 24 h
In short: (§1)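 Cells plated (1×10^5 cells/mL) and treated about 24 h later with compounds in DMSO diluted in medium, 0.5 to 200 µM; viability read 24 h after treatment by MTS, absorbance 490 nm. GI50 from non-linear regression; mean ± SEM of three independent experiments. HCT116 and SW620 in McCoy's 5A, HepG2 in DMEM, all with 10% FBS, 37 °C, 5% CO2.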

SW-620 = assay: Antiproliferative activity against human SW620 cells expressing p53 mutant after 24 hrs by MTS assay; type: functional; details: SW-620, 24 h; in short: as §1
HCT-116 [1] = assay: Antiproliferative activity against p53-deficient human HCT116 cells after 24 hrs by MTS assay; type: functional; details: HCT-116, 24 h; in short: as §1
[2] = target: T1, Tumour suppressor p53/oncoprotein Mdm2 (Homo sapiens) (UniProt P04637+Q00987); assay: Inhibition of p53-MDM2 (unknown origin) interaction expressed in p53-deficient human HCT116 cells at 10 to 50 uM after 24 hrs by BiFC-based FACS flow cytometric analysis; type: cell-based; details: HCT-116
In short: (§2)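 HCT116 p53-/- cells co-transfected with V1-p53/MDM2-V2 BiFC plasmids (1 µg each, Lipofectamine 2000). Medium replaced 4–6 h post-transfection and compounds in DMSO added. Cells harvested at 24 h with accutase, resuspended in PBS, and complementation fluorescence measured by flow cytometry; n = 3.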

HCT-116 [3] = assay: Antiproliferative activity against human HCT116 cells expressing p53 after 24 hrs by MTS assay; type: functional; details: HCT-116, 24 h; in short: as §1
[4] = Chemical stability in phosphate buffer at pH 7.4 up to 72 hrs by HPLC analysis; type: physicochemical; details: pH 7.4, 72 h
In short: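 12.5 µL of 10^-2 M DMSO stock added to 2.5 mL potassium phosphate buffer (pH 7.4, 0.5 M) at 37 °C; aliquots taken at intervals into acetonitrile and analysed by RP-18 HPLC (acetonitrile/water 70:30, 1 mL/min, UV 260 nm, 25 °C) over 72 h.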

HCT-116 [5] = assay: Induction of apoptosis in p53-deficient human HCT116 cells assessed as caspase 3 activation after 24 hrs by Western blotting analysis; type: functional, cell-based; details: in the assay text read “p53 wild-type” for “p53-deficient”
In short: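 HCT116 p53-/- cells seeded at 3×10^5 cells/mL and exposed to vehicle or compound at 25 and 50 µM for 24 h. Whole-cell extracts (60–80 µg) run on 8% and 14% SDS-PAGE and immunoblotted for caspase-3 or PARP-1/2. Bands quantified by densitometry and normalized to β-actin; three independent experiments.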

Plasma = assay: Metabolic stability in human plasma up to 72 hrs by HPLC analysis; type: ADME, cell-free
[6] = Half life in Sprague-Dawley rat liver microsomes by HPLC analysis in presence of NADPH-regenerating system; type: ADME
In short: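 Male Sprague–Dawley pooled liver microsomes in potassium phosphate pH 7.4 with NADPH regenerating system, preincubated 5 min at 37 °C. Reaction started with 4 µL of 10^-3 M DMSO stock. Aliquots quenched in acetonitrile, centrifuged, and supernatant analysed by RP-18 HPLC at 260 nm for half-life.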

HCT-116 [7] = assay: Induction of apoptosis in p53-deficient human HCT116 cells assessed as increase in PARP cleavage after 24 hrs by Western blotting analysis; type: functional, cell-based; details: in the assay text read “p53 wild-type” for “p53-deficient”
[8] = target: T1, Tumour suppressor p53/oncoprotein Mdm2 (Homo sapiens); assay: Inhibition of p53-MDM2 (unknown origin) interaction expressed in p53-deficient human HCT116 cells at 25 to 50 uM after 24 hrs by BiFC-based FACS flow cytometric analysis; type: cell-based; details: HCT-116; in short: as §2

T1 sequence (P04637 whole entry, looked up): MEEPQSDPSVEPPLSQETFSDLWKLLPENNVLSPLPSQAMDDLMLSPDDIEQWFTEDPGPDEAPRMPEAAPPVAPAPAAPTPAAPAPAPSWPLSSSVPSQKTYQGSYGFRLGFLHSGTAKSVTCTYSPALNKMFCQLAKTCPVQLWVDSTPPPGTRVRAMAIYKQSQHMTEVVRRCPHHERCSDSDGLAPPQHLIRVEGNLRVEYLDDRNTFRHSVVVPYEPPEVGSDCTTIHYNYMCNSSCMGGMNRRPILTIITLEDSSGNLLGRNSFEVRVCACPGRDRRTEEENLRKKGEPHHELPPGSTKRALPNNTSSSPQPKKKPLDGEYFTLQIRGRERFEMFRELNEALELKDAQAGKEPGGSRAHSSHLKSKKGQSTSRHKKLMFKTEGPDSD
T1 sequence (Q00987 whole entry, looked up): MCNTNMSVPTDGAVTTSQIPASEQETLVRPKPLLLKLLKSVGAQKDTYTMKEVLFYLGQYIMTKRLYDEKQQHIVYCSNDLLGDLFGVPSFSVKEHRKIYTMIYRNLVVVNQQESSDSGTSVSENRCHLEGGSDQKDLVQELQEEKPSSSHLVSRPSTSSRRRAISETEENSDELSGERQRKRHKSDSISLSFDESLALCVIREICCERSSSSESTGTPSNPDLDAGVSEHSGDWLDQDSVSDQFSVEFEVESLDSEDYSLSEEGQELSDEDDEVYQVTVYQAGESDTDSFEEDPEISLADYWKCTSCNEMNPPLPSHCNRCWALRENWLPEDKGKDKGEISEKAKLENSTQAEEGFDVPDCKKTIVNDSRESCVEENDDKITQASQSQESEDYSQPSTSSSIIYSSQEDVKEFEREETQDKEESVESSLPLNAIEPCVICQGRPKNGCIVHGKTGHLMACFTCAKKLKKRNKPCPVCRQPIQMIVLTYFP

Compound | GI50 (HepG2) | GI50 (SW-620) | GI50 (HCT-116 [1]) | GI50 (HCT-116 [3]) | also measured
O=C1Nc2ccccc2[C@]12ON=C(c1ccccc1)[C@H]2c1ccccc1 (relative stereo) | > 100 µM | – | – | – | –
O=C1Nc2ccccc2[C@]12ON=C(c1ccc([N+](=O)[O-])cc1)[C@H]2c1ccccc1 (relative stereo) | 52.1 µM | – | – | – | –
COc1ccc(C2=NO[C@@]3(C(=O)Nc4ccccc43)[C@@H]2c2ccccc2)cc1 (relative stereo) | 77.8 µM | – | – | – | –
COc1ccc([C@@H]2C(c3ccccc3)=NO[C@@]23C(=O)Nc2ccccc23)cc1 (relative stereo) | > 100 µM | – | – | – | –
COc1ccc([C@@H]2C(c3ccccc3)=NO[C@@]23C(=O)N(C)c2ccccc23)cc1 (relative stereo) | > 100 µM | – | – | – | –
COc1ccc(C2=NO[C@@]3(C(=O)Nc4ccccc43)[C@@H]2c2ccc(OC)cc2)cc1 (relative stereo) | > 100 µM | – | – | – | –
O=C1Nc2ccc([N+](=O)[O-])cc2[C@]12ON=C(c1ccccc1)[C@H]2c1ccccc1 (relative stereo) | 83.6 µM | – | – | – | –
COc1ccc(C2=NO[C@@]3(C(=O)Nc4ccc([N+](=O)[O-])cc43)[C@@H]2c2ccccc2)cc1 (relative stereo) | 53.1 µM | – | – | – | –
O=C1Nc2c(Cl)cccc2[C@]12ON=C(c1ccc([N+](=O)[O-])cc1)[C@H]2c1ccccc1 (relative stereo) | 55.5 µM | – | – | – | –
COc1ccc(C2=NO[C@@]3(C(=O)Nc4c(Cl)cccc43)[C@@H]2c2ccccc2)cc1 (relative stereo) | 55.8 µM | – | – | – | –
O=C1Nc2cc(Cl)ccc2[C@]12ON=C(c1ccccc1)[C@H]2c1ccccc1 (relative stereo) | 37.1 µM | 48.9 µM | 48.2 µM | 39.8 µM | inhibition [2]: Active
COc1ccc(C2=NO[C@@]3(C(=O)Nc4cc(Cl)ccc43)[C@@H]2c2ccccc2)cc1 (relative stereo) | 38.1 µM | 53.2 µM | 40.1 µM | 34.7 µM | Stability [4]: Stable; Activity (HCT-116 [5]): Dose-dependent effect; Stability (Plasma): Stable; half-life [6]: 3.15 h; Activity (HCT-116 [7]): Dose-dependent effect; inhibition [8]: Active
O=C1Nc2cc(Cl)ccc2[C@]12ON=C(c1ccc([N+](=O)[O-])cc1)[C@H]2c1ccccc1 (relative stereo) | 33.8 µM | 33.5 µM | 39 µM | 32.4 µM | –
Cc1ccc(C2=NO[C@@]3(C(=O)Nc4cc(Cl)ccc43)[C@@H]2c2ccccc2)cc1 (relative stereo) | 29.1 µM | 31.6 µM | 30.6 µM | 26.6 µM | Activity (HCT-116 [5]): Dose-dependent effect; Activity (HCT-116 [7]): Dose-dependent effect; inhibition [8]: Active
COc1ccccc1C1=NO[C@@]2(C(=O)Nc3cc(Cl)ccc32)[C@@H]1c1ccccc1 (relative stereo) | 35.7 µM | 36.7 µM | 35.6 µM | 30.5 µM | –
COc1ccc(C2=NO[C@@]3(C(=O)Nc4cc(Cl)ccc43)[C@@H]2c2ccc(OC)cc2)cc1 (relative stereo) | > 100 µM | – | – | – | –
O=C1Nc2cc(Br)ccc2[C@]12ON=C(c1ccccc1)[C@H]2c1ccccc1 (relative stereo) | 32.8 µM | 39.6 µM | 40.6 µM | 35 µM | –
COc1ccc(C2=NO[C@@]3(C(=O)Nc4cc(Br)ccc43)[C@@H]2c2ccccc2)cc1 (relative stereo) | 31.7 µM | 40.4 µM | 39 µM | 33.4 µM | Stability [4]: Stable; Stability (Plasma): Stable; half-life [6]: 3.62 h
COc1ccc(C2=N[C@@H](c3ccc(Cl)cc3)[C@@H](c3ccc(Cl)cc3)N2C(=O)N2CCNC(=O)C2)c(OC(C)C)c1 [NUTLIN-3] | 51.3 µM | – | 52.3 µM | – | –

Source: ChEMBL document CHEMBL3098112, “Synthesis and evaluation of spiroisoxazoline oxindoles as anticancer agents” (Bioorg Med Chem, 2014)
